In ChEMBL document CHEMBL1944567, “Synthesis, biological evaluation, and molecular modeling of chalcone derivatives as potent inhibitors of Mycobacterium tuberculosis protein tyrosine phosphatases (PtpA and PtpB)” (J Med Chem, 2012):

Tests used:
[1] = Solubility of the compound; assay type: physicochemical
[2] = target: T1, Phosphotyrosine-protein phosphatase PTPB (Mycobacterium tuberculosis) (UniProt P96830); test: Inhibition of Mycobacterium tuberculosis PTP-B using p-nitrophenyl phosphate as substrate at 25 uM measured for 10 mins by spectrofluorimetry
T1 sequence (whole entry): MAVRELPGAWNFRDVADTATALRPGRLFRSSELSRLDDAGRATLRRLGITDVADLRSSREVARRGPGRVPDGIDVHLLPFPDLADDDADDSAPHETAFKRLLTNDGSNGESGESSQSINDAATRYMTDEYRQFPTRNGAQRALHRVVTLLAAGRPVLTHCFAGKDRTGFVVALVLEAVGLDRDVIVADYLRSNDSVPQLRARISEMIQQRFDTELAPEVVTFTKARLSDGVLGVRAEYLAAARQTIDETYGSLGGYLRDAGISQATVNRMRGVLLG
How it was run: (§1)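 Single-point screen at 25 μM final compound, added from 1.0 × 10−3 M DMSO stock, with recombinant Mtb PtpA or PtpB (0.4 μg/μL final) in 20 mM imidazole pH 7.0 with 40 mM pNPP. Reaction started by adding enzyme. p-Nitrophenol release read at 410 nm every min for 10 min at 37 °C. Residual activity was taken from the absorbance difference between 6 and 2 min; two experiments, each in triplicate.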

[3] = target: T2, Low molecular weight protein-tyrosine phosphatase A (Mycobacterium tuberculosis) (UniProt P9WIA1); test: Inhibition of Mycobacterium tuberculosis PTP-A using p-nitrophenyl phosphate as substrate at 25 uM measured for 10 mins by spectrofluorimetry; how it was run: as §1
T2 sequence (whole entry): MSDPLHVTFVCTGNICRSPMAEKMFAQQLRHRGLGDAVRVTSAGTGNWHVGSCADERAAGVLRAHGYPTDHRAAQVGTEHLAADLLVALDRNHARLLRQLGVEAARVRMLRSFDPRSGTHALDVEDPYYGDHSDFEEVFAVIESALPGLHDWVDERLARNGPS

CCCCOc1ccc(/C=C/C(=O)c2ccc3c(c2)OCO3)cc1
solubility [1]: soluble
inhibition [2]: 0%
inhibition [3]: 11%

COc1ccc2nc(Cl)c(/C=C/C(=O)c3ccc4ccccc4c3)cc2c1
solubility [1]: soluble
inhibition [2]: 17%
inhibition [3]: 22%

COc1cc(OC)c(C(=O)/C=C/c2ccc3ccccc3c2)cc1OC
solubility [1]: soluble
inhibition [2]: 14%
inhibition [3]: 22%

O=C(/C=C/c1ccc(C(F)(F)F)cc1)c1ccc2c(c1)OCO2
solubility [1]: soluble
inhibition [2]: 0%
inhibition [3]: 7%

COc1cc(OC)c(C(=O)/C=C/c2ccc3c(c2)OCO3)c(OC)c1
solubility [1]: soluble
inhibition [2]: 15%
inhibition [3]: 0%

O=C(/C=C/c1ccc(Cl)c(C(F)(F)F)c1)c1ccc2ccccc2c1
solubility [1]: soluble
inhibition [2]: 0%
inhibition [3]: 13%

COc1ccc(/C=C/C(=O)c2ccc3c(c2)OCO3)cc1
solubility [1]: soluble
inhibition [2]: 11%
inhibition [3]: 17%

CN(C)c1ccc(/C=C/C(=O)c2ccc3c(c2)OCO3)cc1
solubility [1]: soluble
inhibition [2]: 0%
inhibition [3]: 10%

COc1cccc(C(=O)/C=C/c2ccc3ccccc3c2)c1
solubility [1]: soluble
inhibition [2]: 0%
inhibition [3]: 0%

O=C(/C=C/c1cccc(C(F)(F)F)c1)c1ccc2ccccc2c1
solubility [1]: soluble
inhibition [2]: 0%
inhibition [3]: 24%

O=C(/C=C/c1cc2ccccc2nc1Cl)c1ccc2c(c1)OCO2
solubility [1]: soluble
inhibition [2]: 0%
inhibition [3]: 19%

COc1cc(OC)cc(C(=O)/C=C/c2ccc3ccccc3c2)c1
solubility [1]: soluble
inhibition [2]: 10%
inhibition [3]: 0%

CCCCOc1ccc(/C=C/C(=O)c2ccc3ccccc3c2)cc1
solubility [1]: soluble
inhibition [2]: 17%
inhibition [3]: 8%

O=C(/C=C/c1ccccc1)c1ccc2c(c1)OCO2
solubility [1]: soluble
inhibition [2]: 0%
inhibition [3]: 0%

O=C(/C=C/c1c(Cl)cccc1Cl)c1ccc2ccccc2c1
solubility [1]: soluble
inhibition [2]: 0%
inhibition [3]: 16%

COc1ccc(/C=C/C(=O)c2ccc3c(c2)OCO3)cc1OC
solubility [1]: soluble
inhibition [2]: 0%
inhibition [3]: 19%

O=C(/C=C/c1c(Cl)cccc1Cl)c1ccc2c(c1)OCO2
solubility [1]: soluble
inhibition [2]: 0%
inhibition [3]: 13%

O=C(/C=C/c1ccc2c(c1)OCO2)c1ccc2c(c1)OCO2
solubility [1]: soluble
inhibition [2]: 0%
inhibition [3]: 6%

O=C(/C=C/c1cccs1)c1ccc2c(c1)OCO2
solubility [1]: soluble
inhibition [2]: 0%
inhibition [3]: 7%

O=C(/C=C/c1ccc2c(c1)OCO2)c1ccc2ccccc2c1
solubility [1]: soluble
inhibition [2]: 0%
inhibition [3]: 13%

O=C(/C=C/c1cccc([N+](=O)[O-])c1)c1ccc2ccccc2c1
solubility [1]: soluble
inhibition [2]: 7%
inhibition [3]: 12%

COc1cc(/C=C/C(=O)c2ccc3ccccc3c2)ccc1OCc1ccccc1
solubility [1]: soluble
inhibition [2]: 0%
inhibition [3]: 5%

O=C(/C=C/c1ccc2ccccc2c1)c1ccc(Cl)c(Cl)c1
solubility [1]: soluble
inhibition [2]: 18%
inhibition [3]: 9%

O=C(/C=C/c1ccccc1Cl)c1ccc2c(c1)OCO2
solubility [1]: soluble
inhibition [2]: 0%
inhibition [3]: 5%

COc1cc(/C=C/C(=O)c2ccc3c(c2)OCO3)cc(OC)c1OC
solubility [1]: soluble
inhibition [2]: 0%
inhibition [3]: 5%

O=C(/C=C/c1ccccc1Cl)c1ccc2ccccc2c1
solubility [1]: soluble
inhibition [2]: 13%
inhibition [3]: 0%

O=C(/C=C/c1cccc(Cl)c1)c1ccc2ccccc2c1
solubility [1]: soluble
inhibition [2]: 0%
inhibition [3]: 7%

COc1cc(/C=C/C(=O)c2ccc3c(c2)OCO3)ccc1OCc1ccccc1
solubility [1]: soluble
inhibition [2]: 0%
inhibition [3]: 12%

O=C(/C=C/c1ccc(Cl)cc1)c1ccc2ccccc2c1
solubility [1]: soluble
inhibition [2]: 27%
inhibition [3]: 13%

Cc1ccc(/C=C/C(=O)c2ccc3ccccc3c2)cc1
solubility [1]: soluble
inhibition [2]: 28%
inhibition [3]: 8%

COc1cc(OC)c(C(=O)/C=C/c2ccc3c(c2)OCO3)cc1OC
solubility [1]: soluble
inhibition [2]: 29%
inhibition [3]: 8%

COc1ccc(OC)c(/C=C/C(=O)c2ccc3ccccc3c2)c1
solubility [1]: soluble
inhibition [2]: 0%
inhibition [3]: 22%

O=C(/C=C/c1ccc(Cl)c(Cl)c1)c1ccc2ccccc2c1
solubility [1]: soluble
inhibition [2]: 28%
inhibition [3]: 11%

O=C(/C=C/c1ccc(F)cc1)c1ccc2c(c1)OCO2
solubility [1]: soluble
inhibition [2]: 0%
inhibition [3]: 0%

O=C1COc2ccc(C(=O)/C=C/c3ccc4ccccc4c3)cc2N1
solubility [1]: soluble
inhibition [2]: 24%
inhibition [3]: 0%

O=C(/C=C/c1ccc(-c2ccccc2[N+](=O)[O-])o1)c1ccc2c(c1)OCO2
solubility [1]: soluble
inhibition [2]: 10%
inhibition [3]: 19%

O=C(/C=C/c1ccccc1F)c1ccc2ccccc2c1
solubility [1]: soluble
inhibition [2]: 0%
inhibition [3]: 23%

COc1cccc(/C=C/C(=O)c2ccc3c(c2)OCO3)c1
solubility [1]: soluble
inhibition [2]: 0%
inhibition [3]: 10%

N#Cc1ccc(/C=C/C(=O)c2ccc3c(c2)OCO3)cc1
solubility [1]: soluble
inhibition [2]: 0%
inhibition [3]: 4%

COc1ccc(/C=C/C(=O)c2ccc3ccccc3c2)c(OC)c1OC
solubility [1]: soluble
inhibition [2]: 0%
inhibition [3]: 0%

O=C(/C=C/c1ccc2ccccc2c1)c1cc(Cl)ccc1Cl
solubility [1]: soluble
inhibition [2]: 20%
inhibition [3]: 0%

O=C(/C=C/c1cccc([N+](=O)[O-])c1)c1ccc2c(c1)OCO2
solubility [1]: soluble
inhibition [2]: 22%
inhibition [3]: 23%

O=C(/C=C/c1ccccc1)c1ccc2ccccc2c1
solubility [1]: soluble
inhibition [2]: 16%
inhibition [3]: 4%

Cc1ccc(/C=C/C(=O)c2ccc3c(c2)OCO3)cc1
solubility [1]: soluble
inhibition [2]: 0%
inhibition [3]: 14%

O=C(/C=C/c1cccc(Br)c1)c1ccc2ccccc2c1
solubility [1]: soluble
inhibition [2]: 20%
inhibition [3]: 0%

COc1cccc(OC)c1/C=C/C(=O)c1ccc2c(c1)OCO2
solubility [1]: soluble
inhibition [2]: 0%
inhibition [3]: 4%

O=C(/C=C/c1cccs1)c1ccc2ccccc2c1
solubility [1]: soluble
inhibition [2]: 0%
inhibition [3]: 15%

COc1cccc(/C=C/C(=O)c2ccc3ccccc3c2)c1
solubility [1]: soluble
inhibition [2]: 0%
inhibition [3]: 10%

COc1ccc(OC)c(C(=O)/C=C/c2ccc(OCc3ccccc3)c(OC)c2)c1
solubility [1]: soluble
inhibition [2]: 16%
inhibition [3]: 12%

COc1cc(OC)c(/C=C/C(=O)c2ccc3c(c2)OCO3)c(OC)c1
solubility [1]: soluble
inhibition [2]: 0%
inhibition [3]: 5%

O=C(/C=C/c1cc(Cl)cc(Cl)c1)c1ccc2ccccc2c1
solubility [1]: soluble
inhibition [2]: 29%
inhibition [3]: 19%

COc1cc(/C=C/C(=O)c2ccc3c(c2)OCO3)ccc1O
solubility [1]: soluble
inhibition [2]: 0%
inhibition [3]: 0%

COc1cc(/C=C/C(=O)c2ccc(Cl)s2)ccc1OCc1ccccc1
solubility [1]: soluble
inhibition [2]: 19%
inhibition [3]: 5%

O=C(/C=C/c1ccccc1F)c1ccc2c(c1)OCO2
solubility [1]: soluble
inhibition [2]: 0%
inhibition [3]: 9%

O=C(/C=C/c1ccc2ccccc2c1)c1ccc2c(c1)OCO2
solubility [1]: soluble
inhibition [2]: 15%
inhibition [3]: 12%

O=C(/C=C/c1cccc2ccccc12)c1ccc2c(c1)OCO2
solubility [1]: soluble
inhibition [2]: 0%
inhibition [3]: 8%

O=C(/C=C/c1ccc(F)cc1)c1ccc2ccccc2c1
solubility [1]: soluble
inhibition [2]: 14%
inhibition [3]: 13%

N#Cc1ccc(/C=C/C(=O)c2ccc3ccccc3c2)cc1
solubility [1]: soluble
inhibition [2]: 20%
inhibition [3]: 21%

COc1cc(OC)c(OC)cc1/C=C/C(=O)c1ccc2ccccc2c1
solubility [1]: soluble
inhibition [2]: 0%
inhibition [3]: 7%

O=C(/C=C/c1cc(Cl)cc(Cl)c1)c1ccc2c(c1)OCO2
solubility [1]: soluble
inhibition [2]: 0%
inhibition [3]: 14%

O=C(/C=C/c1cccc(Cl)c1)c1ccc2c(c1)OCO2
solubility [1]: soluble
inhibition [2]: 0%
inhibition [3]: 23%

O=C(/C=C/c1ccc(Br)cc1)c1ccc2ccccc2c1
solubility [1]: soluble
inhibition [2]: 24%
inhibition [3]: 8%
